Assay results published in ChEMBL document CHEMBL2203123, “Synthesis and biological evaluation of some hydrazone derivatives as new anticandidal and anticancer agents” (Eur J Med Chem, 2012).
In brackets after ≈: the same amount, converted by molar mass.

Columns and labels:
[1] = test system: Nakaseomyces glabratus; experiment: Antifungal activity against Candida glabrata Anadolu University clinical isolate after 24 hrs by microdilution susceptibility assay; format: functional
Procedure, shortened: (§1)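 Broth microdilution in Mueller Hinton Broth, compounds from DMSO stocks diluted serially; inocula standardized to 10^6 CFU/mL (McFarland 0.5) from overnight MHB cultures. Plates held 37 °C for 24 h; MIC taken as first well without turbidity, aided by 1% tetrazolium violet added for 3 h at 37 °C. Ketoconazole reference.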

[2] = test system: Nakaseomyces glabratus; experiment: Antifungal activity against Candida glabrata Osmangazi University clinical isolate after 24 hrs by microdilution susceptibility assay; format: functional; procedure, shortened: as §1
[3] = test system: Candida parapsilosis; experiment: Antifungal activity against Candida parapsilosis NRRL Y-12696 after 24 hrs by microdilution susceptibility assay; format: functional; conditions: Lodderomyces parapsilosis, NRRL Y-12696, 24 h; procedure, shortened: as §1
[4] = test system: Candida albicans; experiment: Antifungal activity against Candida albicans clinical isolate after 24 hrs by microdilution susceptibility assay; format: functional; procedure, shortened: as §1
[5] = test system: NIH3T3; experiment: Cytotoxicity against mouse NIH/3T3 cells after 24 hrs by XTT assay; format: cell-based; conditions: NIH3T3, 24 h
Procedure, shortened: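 Mouse NIH3T3 fibroblasts grown in DMEM with fetal calf serum, penicillin/streptomycin, 37 °C, 5% CO2; 20,000 cells/well, treated after 24 h with 0.00316 µM-10 mM compound for 24 h. Viability via XTT (3 h, OD 480 nm, reference 680 nm); % inhibition computed and IC50 fitted by non-linear regression.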

[6] = test system: A549; experiment: Cytotoxicity against human A549 cells after 24 hrs by XTT assay; format: functional, cell-based; conditions: A549, 24 h
Procedure, shortened: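 A549 cells in RPMI 1640 with 10% fetal calf serum, penicillin/streptomycin, 37 °C, 5% CO2; 20,000 cells/well seeded, after 24 h exposed to compounds at 0.00316 µM-10 mM for 24 h. XTT mitochondrial activity read at 480 nm (reference 680 nm) after 3 h; % inhibition per concentration, IC50 by non-linear regression.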

[7] = test system: Candida albicans; experiment: Antifungal activity against Candida albicans ATCC 90028 after 24 hrs by microdilution susceptibility assay; format: functional; conditions: ATCC 90028, 24 h; procedure, shortened: as §1
[8] = test system: Cyberlindnera jadinii; experiment: Antifungal activity against Candida utilis NRRL Y-900 after 24 hrs by microdilution susceptibility assay; format: functional; conditions: Williopsis jadinii, NRRL Y-900, 24 h; procedure, shortened: as §1
[9] = test system: Pichia kudriavzevii; experiment: Antifungal activity against Candida krusei NRRL Y-7179 after 24 hrs by microdilution susceptibility assay; format: functional; conditions: NRRL Y-7179, 24 h; procedure, shortened: as §1
[10] = test system: Candida albicans; experiment: Antifungal activity against Candida albicans ATCC 10231 after 24 hrs by microdilution susceptibility assay; format: functional; conditions: ATCC 10231, 24 h; procedure, shortened: as §1

Row | Compound | MIC [1] | MIC [2] | MIC [3] | MIC [4] | IC50 [5] | IC50 [6] | MIC [7] | MIC [8] | MIC [9] | MIC [10]
1 | Cn1nnnc1SCC(=O)N/N=C/c1cccc(Cl)c1 | > 8000 µg/mL | > 8000 µg/mL | > 8000 µg/mL | > 8000 µg/mL | 7.5 mM | 7.5 mM | > 8000 µg/mL | > 8000 µg/mL | > 8000 µg/mL | > 8000 µg/mL
2 | Cn1nnnc1SCC(=O)N/N=C/c1ccccc1Br | > 8000 µg/mL | > 8000 µg/mL | > 8000 µg/mL | > 8000 µg/mL | 0.02 mM | 2 mM | > 8000 µg/mL | > 8000 µg/mL | > 8000 µg/mL | > 8000 µg/mL
3 | Cn1nnnc1SCC(=O)N/N=C/c1cccc(Br)c1 | > 8000 µg/mL | > 8000 µg/mL | > 8000 µg/mL | > 8000 µg/mL | 0.316 mM | 0.6 mM | > 8000 µg/mL | > 8000 µg/mL | > 8000 µg/mL | > 8000 µg/mL
4 | Cn1nnnc1SCC(=O)N/N=C/c1ccccc1O | > 8000 µg/mL | > 8000 µg/mL | > 8000 µg/mL | > 8000 µg/mL | > 10 mM | > 10 mM | > 8000 µg/mL | > 8000 µg/mL | > 8000 µg/mL | > 8000 µg/mL
5 | Cn1nnnc1SCC(=O)N/N=C/c1cccc(O)c1 | > 8000 µg/mL | > 8000 µg/mL | > 8000 µg/mL | > 8000 µg/mL | 3.16 mM | 4.5 mM | > 8000 µg/mL | > 8000 µg/mL | > 8000 µg/mL | > 8000 µg/mL
6 | COc1ccccc1/C=N/NC(=O)CSc1nnnn1C | > 8000 µg/mL | > 8000 µg/mL | > 8000 µg/mL | > 8000 µg/mL | 3.16 mM | 7 mM | > 8000 µg/mL | > 8000 µg/mL | > 8000 µg/mL | > 8000 µg/mL
7 | COc1cccc(/C=N/NC(=O)CSc2nnnn2C)c1 | > 8000 µg/mL | > 8000 µg/mL | > 8000 µg/mL | > 8000 µg/mL | 0.6 mM | > 10 mM | > 8000 µg/mL | > 8000 µg/mL | > 8000 µg/mL | > 8000 µg/mL
8 | Cc1ccccc1/C=N/NC(=O)CSc1nnnn1C | > 8000 µg/mL | > 8000 µg/mL | > 8000 µg/mL | > 8000 µg/mL | 6.32 mM | > 10 mM | > 8000 µg/mL | > 8000 µg/mL | > 8000 µg/mL | > 8000 µg/mL
9 | Cc1cccc(/C=N/NC(=O)CSc2nnnn2C)c1 | > 8000 µg/mL | > 8000 µg/mL | > 8000 µg/mL | > 8000 µg/mL | 6.25 mM | 2 mM | > 8000 µg/mL | > 8000 µg/mL | > 8000 µg/mL | > 8000 µg/mL
10 | Cn1nnnc1SCC(=O)N/N=C/c1cccc(Cl)c1Cl | > 8000 µg/mL | > 8000 µg/mL | > 8000 µg/mL | > 8000 µg/mL | 0.52 mM | 0.632 mM | > 8000 µg/mL | > 8000 µg/mL | > 8000 µg/mL | > 8000 µg/mL
11 | Cn1nnnc1SCC(=O)N/N=C/c1ccc(Cl)cc1Cl | > 8000 µg/mL | > 8000 µg/mL | > 8000 µg/mL | > 8000 µg/mL | 2.14 mM | 0.5 mM | > 8000 µg/mL | > 8000 µg/mL | > 8000 µg/mL | > 8000 µg/mL
12 | Cn1nnnc1SCC(=O)N/N=C/c1c(Cl)cccc1Cl | > 8000 µg/mL | > 8000 µg/mL | > 8000 µg/mL | > 8000 µg/mL | > 10 mM | 1 mM | > 8000 µg/mL | > 8000 µg/mL | > 8000 µg/mL | > 8000 µg/mL
13 | C/C(=N\NC(=O)CSc1nnnn1C)c1ccccc1Cl | > 8000 µg/mL | > 8000 µg/mL | > 8000 µg/mL | > 8000 µg/mL | 6 mM | 6.32 mM | > 8000 µg/mL | > 8000 µg/mL | > 8000 µg/mL | > 8000 µg/mL
14 | C/C(=N\NC(=O)CSc1nnnn1C)c1cccc(Cl)c1 | > 8000 µg/mL | > 8000 µg/mL | > 8000 µg/mL | > 8000 µg/mL | 3.4 mM | > 10 mM | > 8000 µg/mL | > 8000 µg/mL | > 8000 µg/mL | > 8000 µg/mL
15 | C/C(=N\NC(=O)CSc1nnnn1C)c1ccc(Cl)cc1 | > 8000 µg/mL | > 8000 µg/mL | > 8000 µg/mL | > 8000 µg/mL | 0.1 mM | 6 mM | > 8000 µg/mL | > 8000 µg/mL | > 8000 µg/mL | > 8000 µg/mL
16 | C/C(=N\NC(=O)CSc1nnnn1C)c1ccc(Cl)cc1Cl | > 8000 µg/mL | > 8000 µg/mL | > 8000 µg/mL | > 8000 µg/mL | 1 mM | 0.8 mM | > 8000 µg/mL | > 8000 µg/mL | > 8000 µg/mL | > 8000 µg/mL
17 | C/C(=N\NC(=O)CSc1nnnn1C)c1cc(Cl)ccc1Cl | > 8000 µg/mL | > 8000 µg/mL | > 8000 µg/mL | > 8000 µg/mL | 1 mM | 1.5 mM | > 8000 µg/mL | > 8000 µg/mL | > 8000 µg/mL | > 8000 µg/mL
18 | Cn1nnnc1SCC(=O)N/N=C/c1ccccc1 | > 8000 µg/mL | > 8000 µg/mL | > 8000 µg/mL | > 8000 µg/mL | 9.7 mM | 3.16 mM | > 8000 µg/mL | > 8000 µg/mL | > 8000 µg/mL | > 8000 µg/mL
19 | Cn1nnnc1SCC(=O)N/N=C/c1ccc([N+](=O)[O-])cc1 | > 8000 µg/mL | > 8000 µg/mL | > 8000 µg/mL | > 8000 µg/mL | 9.3 mM | 0.632 mM | > 8000 µg/mL | > 8000 µg/mL | > 8000 µg/mL | > 8000 µg/mL
20 | Cc1ccc(/C=N/NC(=O)CSc2nnnn2C)cc1 | > 8000 µg/mL | > 8000 µg/mL | > 8000 µg/mL | > 8000 µg/mL | 3.16 mM | 3.16 mM | > 8000 µg/mL | > 8000 µg/mL | > 8000 µg/mL | > 8000 µg/mL
21 | Cn1nnnc1SCC(=O)N/N=C/c1ccc(F)cc1 | > 8000 µg/mL | > 8000 µg/mL | > 8000 µg/mL | > 8000 µg/mL | 10 mM | 3.16 mM | > 8000 µg/mL | > 8000 µg/mL | > 8000 µg/mL | > 8000 µg/mL
22 | Cn1nnnc1SCC(=O)N/N=C/c1ccc(Cl)cc1 | > 8000 µg/mL | > 8000 µg/mL | > 8000 µg/mL | > 8000 µg/mL | 2.1 mM | 0.1 mM | > 8000 µg/mL | > 8000 µg/mL | > 8000 µg/mL | > 8000 µg/mL
23 | Cn1nnnc1SCC(=O)N/N=C/c1ccc(Br)cc1 | > 8000 µg/mL | > 8000 µg/mL | > 8000 µg/mL | > 8000 µg/mL | 10 mM | > 10 mM | > 8000 µg/mL | > 8000 µg/mL | > 8000 µg/mL | > 8000 µg/mL
24 | CC(C)c1ccc(/C=N/NC(=O)CSc2nnnn2C)cc1 | > 8000 µg/mL | > 8000 µg/mL | > 8000 µg/mL | > 8000 µg/mL | 1.2 mM | 0.4 mM | > 8000 µg/mL | > 8000 µg/mL | > 8000 µg/mL | > 8000 µg/mL
25 | Cn1nnnc1SCC(=O)N/N=C/c1ccc(C(F)(F)F)cc1 | > 8000 µg/mL | > 8000 µg/mL | > 8000 µg/mL | > 8000 µg/mL | > 10 mM | 6.32 mM | > 8000 µg/mL | > 8000 µg/mL | > 8000 µg/mL | > 8000 µg/mL
26 | Cn1nnnc1SCC(=O)N/N=C/c1cccc([N+](=O)[O-])c1 | > 8000 µg/mL | > 8000 µg/mL | > 8000 µg/mL | > 8000 µg/mL | 2 mM | > 10 mM | > 8000 µg/mL | > 8000 µg/mL | > 8000 µg/mL | > 8000 µg/mL
27 | Cn1nnnc1SCC(=O)N/N=C/c1cccc(F)c1 | > 8000 µg/mL | > 8000 µg/mL | > 8000 µg/mL | > 8000 µg/mL | 6.32 mM | 6.32 mM | > 8000 µg/mL | > 8000 µg/mL | > 8000 µg/mL | > 8000 µg/mL
28 | Cn1nnnc1SCC(=O)N/N=C/c1ccccc1Cl | > 8000 µg/mL | > 8000 µg/mL | > 8000 µg/mL | > 8000 µg/mL | > 10 mM | 6.32 mM | > 8000 µg/mL | > 8000 µg/mL | > 8000 µg/mL | > 8000 µg/mL
29 | CC(=O)N1CCN(c2ccc(OCC3COC(Cn4ccnc4)(c4ccc(Cl)cc4Cl)O3)cc2)CC1 (stereo not drawn) [KETOCONAZOLE] | 1 µg/mL (≈ 0.00188 mM) | 15 µg/mL (≈ 0.0282 mM) | 3 µg/mL (≈ 0.00565 mM) | 3 µg/mL (≈ 0.00565 mM) |  |  | 31 µg/mL (≈ 0.0583 mM) | 15 µg/mL (≈ 0.0282 mM) | 3 µg/mL (≈ 0.00565 mM) | 15 µg/mL (≈ 0.0282 mM)
